The values below come from ChEMBL document CHEMBL5029154, “Design, Synthesis, and Biological Evaluation of Organic Nitrite (NO2-) Donors as Potential Anticerebral Ischemia Agents” (J Med Chem, 2021).

SMILES strings stand for the structures. The source made the active and inactive calls. The rule behind the calls is not given here.

For data set [1], the system named is Cortical neurone. In words: Neuroprotective activity against in OGD/R-induced Sprague-Dawley rat cortical neuron injury assessed as cell viability pretreated at 1.8 uM for 24 hrs followed by subjected to OGD for 2 hrs measured after 24 hrs under normoxic condition. It is filed as functional, tissue-based. Summed up:
(§1)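 Cortical neurons were isolated from SD rat cortex by enzymatic digestion, plated on poly-lysine in 10% FBS DMEM, and pretreated 24 h at 1.8 μM in basal medium with 2% B27. OGD was run in glucose/FBS-free DMEM under 1% O₂, followed by 24 h reoxygenation in 10% FBS DMEM. Viability was read by MTT; apoptosis was also assessed. Three independent experiments.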

Data set [2] is described as follows: Drug metabolism assessed as nitric oxide release in presence of bovine plasma at 200 uM measured after 1 hr by Griess reagent based assay. Format: ADME, cell-free, Bos taurus. To be noted: cattle.
Data set [3] can be described thus: Neuroprotective activity against in OGD/R-induced rat cortical neuron apoptosis assessed as late apoptotic cells pretreated at 1.8 uM for 24 hrs followed by subjected to OGD for 2 hrs measured after 24 hrs under normoxic condition by PI/FITC-H staining based flow cytometry (reference value: 6.31%). It is filed as functional, Cortical neurone. (In flow cytometry, cells or beads pass a laser one at a time.)

Data set [4] has as its system Cortical neurone. In words: Induction of Nrf2 protein level in OGD/R-induced rat primary cortical neuron pretreated at 1.8 uM for 24 hrs followed by subjected to OGD for 2 hrs measured after 24 hrs under normoxic condition by Western blot analysis. It is filed as functional, tissue-based. The procedure, abridged:
(§2)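 Primary rat cortical neurons were pretreated with 1.8 μM compound for 24 h, given 2 h OGD, then 24 h normoxic culture. Nrf2, HO-1 and NQO1 mRNA were measured by RT-qPCR. Cytoplasmic and nuclear protein (30 μg/lane) were blotted for Nrf2, with lamin A and β-actin as references, and quantified by densitometry as the nuclear:cytoplasmic ratio. Three independent experiments, mean ± SD.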
On the technique in general: A western blot detects proteins with antibodies after separation by electrophoresis.

The nature of data set [5]: Neuroprotective activity against in OGD/R-induced rat cortical neuron apoptosis assessed as necrotic cells pretreated at 1.8 uM for 24 hrs followed by subjected to OGD for 2 hrs measured after 24 hrs under normoxic condition by PI/FITC-H staining based flow cytometry (reference value: 3.68%). Format: functional, Cortical neurone.
For data set [6], the system named is Cortical neurone. In words: Induction of NQO1 mRNA transcript level in OGD/R-induced rat primary cortical neuron pretreated at 1.8 uM for 24 hrs followed by subjected to OGD for 2 hrs measured after 24 hrs under normoxic condition by RT-qPCR analysis. Format: functional, tissue-based. Summed up:
as §2
In general terms: Quantitative PCR measures a nucleic acid by following its amplification.

The subject of data set [7] is Cortical neurone. In words: Induction of HO-1 mRNA transcript level in OGD/R-induced rat primary cortical neuron pretreated at 1.8 uM for 24 hrs followed by subjected to OGD for 2 hrs measured after 24 hrs under normoxic condition by RT-qPCR analysis. It is filed as functional, tissue-based. Summed up: as §2
A short description of data set [8]: Neuroprotective activity against in OGD/R-induced rat cortical neuron apoptosis assessed as early apoptotic cells pretreated at 1.8 uM for 24 hrs followed by subjected to OGD for 2 hrs measured after 24 hrs under normoxic condition by PI/FITC-H staining based flow cytometry (reference value: 58.46%). It is filed as functional, Cortical neurone.
The nature of data set [9]: Neuroprotective activity against in OGD/R-induced rat primary cortical neuron apoptosis assessed as viable cells pretreated at 1.8 uM for 24 hrs followed by subjected to OGD for 2 hrs measured after 24 hrs under normoxic condition by PI/FITC-H staining based flow cytometry (reference value: 31.55%). To be noted: Cortical neurone, read-out: Activity. Format: functional. Summed up:
as §1

Data set [10] concerns Cortical neurone. In words: Effect on Nrf2 mRNA transcript level in OGD/R-induced rat primary cortical neuron pretreated at 1.8 uM for 24 hrs followed by subjected to OGD for 2 hrs measured after 24 hrs under normoxic condition by RT-qPCR analysis. It is filed as functional, tissue-based. The procedure, abridged: as §2
The next data set has as its system HUVEC. Put plainly: Angiogenesis activity in HUVEC cells assessed as increase in tube formation at 1.8 uM measured after 8 hrs by inverted microscopy. Format: functional, cell-based. The conditions noted are these: Homo sapiens. The procedure, abridged: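 Early-passage HUVECs (passages 2–6), grown in DMEM with 10% FBS, glutamine, pyruvate and antibiotics, were seeded at 8 × 10⁴ cells/well on Matrigel. They were exposed to vehicle or compound for 8 h at 37 °C, 5% CO₂. Tubes were counted under an inverted microscope.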

Data set [11] has as its system Cortical neurone. In words: Neuroprotective activity against in OGD/R-induced rat cortical neuron cytotoxicity assessed as decrease in cell viability pretreated at 1.8 uM for 24 hrs followed by subjected to OGD for 2 hrs measured after 24 hrs under normoxic condition by MTT assay. It is filed as functional, tissue-based. Summed up:
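Primary rat cortical neurons from enzymatically digested cortex, plated on poly-lysine in DMEM/10% FBS for 4 h. Pretreated 24 h in neuron basal medium with 2% B27, then glucose/FBS-free DMEM at 1% O2. Returned to 10% FBS DMEM under normoxia for 24 h. Viability by MTT; three independent experiments, mean SD.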

On to `N#C/C(=C\c1ccccc1)C[N+](=O)[O-]`, for which the result in the data set on Cortical neurone [1] was Active. Besides, the Drug metabolism entry in data set [2] is given as “Metabolite_Detected”.
Turning to `CC(C)(C)c1cc(O)ccc1O` [E319], the values for the Activity in [3], in [5] and in data set [8] were 1.4%, 0.84% and 13.91%, respectively. Further, the result in the data set on Cortical neurone [4], in the data set on Cortical neurone [6] and in the data set on Cortical neurone [7] was Active. Moreover, the viability at 1.8 µM in data set [9] amounted to 84%. Besides, in the data set on Cortical neurone [10], the outcome was inactive.
Turning to `C/C(=C\c1ccccc1)C(=O)c1ccccc1`, the result in the data set with Cortical neurone [4] was Active. Moreover, in the data set with HUVEC, the result was inactive.
Turning to `COC(=O)/C(=C/c1ccccc1)C[N+](=O)[O-]`, the outcome in the data set with Cortical neurone [1] was Active. For the same compound, the Drug metabolism result in data set [2] is “Metabolite_Detected”.
Consider `O=N[O-].[Na+]` [SODIUM NITRITE], for which the results for the Activity in data set [3], in data set [5] and in data set [8] were 2.47%, 0.51% and 50.12%, respectively. The outcome with Cortical neurone [4], in the data set with Cortical neurone [11] and in the data set with Cortical neurone [10] was inactive. Moreover, the viability at 1.8 µM in [9] worked out at 46.9%.
As to `O=C1CCCC=C1C[N+](=O)[O-]`, the Drug metabolism entry in [2] is “Metabolite_Detected”.
For `O=[N+]([O-])C/C(=C\c1ccccc1)[N+](=O)[O-]`, in the data set on Cortical neurone [1], the outcome was Active. The Drug metabolism result in data set [2] was “Metabolite_Detected”.
